{"source": "ChEMBL document CHEMBL4513216", "about": "“Probing the Open Global Health Chemical Diversity Library for Multistage-Active Starting Points for Next-Generation Antimalarials” (ACS Infect Dis, 2020)", "data": [{"assay": "Toxicity liver stage against HepG2, at 10uM", "type": "cell-based", "set-up": "test concentration 10 uM, cell line HepG2-A16-CD81EGFP", "conditions": "human, HepG2-A16-CD81EGFP cells; read-out: INHIBITION", "in_short": "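Uninfected HepG2-A16-CD81EGFP cells, 3 × 10^3 per well, 1536-well, plated on prespotted compound at 10 μM final, parasite-free screening media added to match infected plates; puromycin 10 μM positive, DMSO 0.5% negative; run in parallel with 48 h PbLuc assay at 37 °C, 5% CO2; viability by CellTiter-Glo luminescence, normalized to controls.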", "units": {"cytotoxicity at 10 µM": "%"}, "values": [{"smiles": "CCn1nc(C)c(CCN2CC3(CCOC3)CCC2=O)c1C", "note": "(configuration not stated)", "cytotoxicity at 10 µM": -118}, {"smiles": "COc1cc2nc(NCc3ccc(C)nc3)nc(N)c2cc1OC", "cytotoxicity at 10 µM": 2.94}, {"smiles": "O=C(O)[C@@H]1CN(CC(=O)N2CCCCCC2)C[C@H]1c1ccc(F)cc1", "cytotoxicity at 10 µM": -3.24}, {"smiles": "COc1ccc(S(=O)(=O)N2CCC(Cn3ccnc3)CC2)cc1", "cytotoxicity at 10 µM": -0.178}, {"smiles": "CC(=O)Nc1ccc(CNCC(O)c2ccccc2)cc1", "note": "(configuration not stated)", "cytotoxicity at 10 µM": -10.1}, {"smiles": "COc1ncccc1CNC1CCc2c(ccc(=O)n2CC2CC2)C1", "note": "(configuration not stated)", "cytotoxicity at 10 µM": -110}, {"smiles": "O=C(N1CCOCC1)[C@@]12CCO[C@@H]1CCN(CCN1CCCCC1)C2", "cytotoxicity at 10 µM": -3.78}, {"smiles": "Cc1nc(CC(=O)N2CCCCC2c2ccn3ccnc3n2)cs1", "note": "(configuration not stated)", "cytotoxicity at 10 µM": -13.4}, {"smiles": "Cc1cc2ncc(C(C)NCc3cccnc3)c(C)n2n1", "note": "(configuration not stated)", "cytotoxicity at 10 µM": -0.0764}, {"smiles": "CCC1CN(C(=O)c2ccc(=O)[nH]c2)CCC(=O)N1Cc1ccccc1", "note": "(configuration not stated)", "cytotoxicity at 10 µM": -17.6}, {"smiles": "Cc1nc(CC(=O)N(CCN2CCOCC2)Cc2ccco2)c(C)s1", "cytotoxicity at 10 µM": -3.71}, {"smiles": "CN1CC2(CCCN(C(=O)c3cnc4ccc(F)cc4c3O)C2)OC1=O", "note": "(configuration not stated)", "cytotoxicity at 10 µM": 6.25}, {"smiles": "Cc1noc(C2CCC3(CCN(C(=O)C4CCOCC4)CC3)O2)n1", "note": "(configuration not stated)", "cytotoxicity at 10 µM": 7.16}, {"smiles": "OCCCN1CCc2[nH]nc(C(c3ccccc3)c3ccccc3)c2C1", "cytotoxicity at 10 µM": -0.869}, {"smiles": "N#Cc1cccc(C(=O)N2CC(c3nc(-c4cccnc4)no3)C2)c1", "cytotoxicity at 10 µM": -6.03}, {"smiles": "Cc1cnc(N2CCCC3(COCCN(c4ccc(C)nn4)C3)C2)nc1", "note": "(configuration not stated)", "cytotoxicity at 10 µM": -126}, {"smiles": "COCCOc1cccc(CNCC2CN(C)CCO2)c1", "note": "(configuration not stated)", "cytotoxicity at 10 µM": -14.8}, {"smiles": "CCN(CC)Cc1ccc(C(=O)N2CCCC2c2cnn(C)c2)o1", "note": "(configuration not stated)", "cytotoxicity at 10 µM": 3.51}, {"smiles": "Cc1nc2sccn2c1C(=O)N1CCc2c(nc(N)[nH]c2=O)C1", "cytotoxicity at 10 µM": -3.22}, {"smiles": "Cc1noc(C)c1CN1CCC(c2nnc(Cn3cccn3)n2C)CC1", "cytotoxicity at 10 µM": 3.82}, {"smiles": "COCCNc1cc(-c2ccccc2S(N)(=O)=O)c2cc[nH]c2n1", "cytotoxicity at 10 µM": 6.68}, {"smiles": "O=C(CCc1nc2ccccc2[nH]1)N1CCCC(n2cccn2)C1", "note": "(configuration not stated)", "cytotoxicity at 10 µM": -15.9}, {"smiles": "Cc1nc(C)c(C(C)NCc2c(C)nn(CC(C)C)c2N(C)C)s1", "note": "(configuration not stated)", "cytotoxicity at 10 µM": -2.49}, {"smiles": "CC(C)COCC(C)NC(=O)NCc1cccc(-n2cncn2)c1", "note": "(configuration not stated)", "cytotoxicity at 10 µM": -0.662}, {"smiles": "Cc1cc(CS(=O)(=O)C(C)C(=O)N(C)c2ccccc2)on1", "note": "(configuration not stated)", "cytotoxicity at 10 µM": 2.74}, {"smiles": "COc1cc(/C=C/c2ncc(C(=O)O)s2)cc(Cl)c1OC", "cytotoxicity at 10 µM": 8.01}, {"smiles": "CCc1cc(NC2CCOCC2)n2nc(C)c(C)c2n1", "cytotoxicity at 10 µM": 0.551}, {"smiles": "Cc1ncccc1CNCC1CCN(CC(C)O)CC1", "note": "(configuration not stated)", "cytotoxicity at 10 µM": -5.59}, {"smiles": "COc1ncccc1CN1C[C@H]2CCN(c3ccc(C)nn3)C[C@H]2C1", "cytotoxicity at 10 µM": 4.59}, {"smiles": "CCc1cnc(CN(C)C2CCN(CCc3ccccn3)C2)o1", "note": "(configuration not stated)", "cytotoxicity at 10 µM": -14.2}, {"smiles": "Cc1nc(C(C)C)sc1C(=O)NCCn1ccnc1", "cytotoxicity at 10 µM": 1.28}, {"smiles": "CC(c1c(F)cccc1F)N1CCN(Cc2nccn2C)CC1", "note": "(configuration not stated)", "cytotoxicity at 10 µM": -13.6}, {"smiles": "Cc1ccc(CN2CC[C@H]3OCC[C@@H](C(=O)NCC4CC4)[C@@H]3C2)s1", "cytotoxicity at 10 µM": -0.53}, {"smiles": "Cc1ccc(-c2cc(CN3CCOC(Cn4cncn4)C3)on2)cc1", "note": "(configuration not stated)", "cytotoxicity at 10 µM": -8.65}, {"smiles": "O=C(NCCO)Nc1ccc(Br)c(F)c1", "cytotoxicity at 10 µM": 1.92}, {"smiles": "Cc1nc(CN(C)C2CCN(Cc3cccc4c3OCCO4)C2)no1", "note": "(configuration not stated)", "cytotoxicity at 10 µM": -13.9}, {"smiles": "Cc1noc(C)c1CN1CCOC2(CCCN(c3ncccn3)C2)C1", "note": "(configuration not stated)", "cytotoxicity at 10 µM": 8.27}, {"smiles": "Cc1ccc(CN2CCC3(CC(=O)N(c4ccc5c(c4)OCO5)C3)C2)o1", "note": "(configuration not stated)", "cytotoxicity at 10 µM": -70.2}, {"smiles": "COc1ccc(F)cc1C(C)NC(=O)NCCCn1cncn1", "note": "(configuration not stated)", "cytotoxicity at 10 µM": -17.8}, {"smiles": "O=C(c1ccc(Cn2cc(Br)cn2)cc1)N1CCCC1", "cytotoxicity at 10 µM": -7.86}, {"smiles": "CC(C)NS(=O)(=O)c1cc(C(=O)O)cc(-c2ccccc2CO)c1", "cytotoxicity at 10 µM": 0.555}, {"smiles": "CN1CCCC(CCC(=O)N2CCc3[nH]c(-c4ccccc4)nc3C2)C1", "note": "(configuration not stated)", "cytotoxicity at 10 µM": -4.13}, {"smiles": "Cc1nn(C)c(C)c1CN(Cc1cccn1-c1ncccn1)C(C)C", "cytotoxicity at 10 µM": -0.316}, {"smiles": "CCc1ccc(C(=O)O)cc1S(=O)(=O)Nc1c(C)ccn(C)c1=O", "cytotoxicity at 10 µM": 4.28}, {"smiles": "FC(F)Oc1ccccc1CN1CCCC(c2nccn2CC2CC2)C1", "note": "(configuration not stated)", "cytotoxicity at 10 µM": 6.64}, {"smiles": "Cc1ccc(CN(CCN(C)C)C(=O)Cc2cn3ccccc3n2)o1", "cytotoxicity at 10 µM": -5.1}, {"smiles": "Cc1ccc(N2CCO[C@H]3CN(Cc4cccs4)C[C@H]32)nn1", "cytotoxicity at 10 µM": -75.6}, {"smiles": "Cc1cc(NS(=O)(=O)CC2CCCCO2)ccc1F", "note": "(configuration not stated)", "cytotoxicity at 10 µM": -11.7}, {"smiles": "CN1CC2(CCNCC2)CC1C(=O)NCCCNc1cccnc1", "note": "(configuration not stated)", "cytotoxicity at 10 µM": 6.24}, {"smiles": "Cc1cc(C)c(CNc2cnn(CC(O)CN(C)C)c2)c(C)c1", "note": "(configuration not stated)", "cytotoxicity at 10 µM": 15}, {"smiles": "CN(C)c1nccc(-c2cnc(N(C)C)[nH]c2=O)n1", "cytotoxicity at 10 µM": -1.17}, {"smiles": "CC(C)N1CCOCC2(CN(Cc3nccs3)CCO2)C1", "note": "(configuration not stated)", "cytotoxicity at 10 µM": -0.653}, {"smiles": "CC1c2ncc(COCC3CCOCC3)n2CCN1C(=O)c1ccoc1", "note": "(configuration not stated)", "cytotoxicity at 10 µM": 7.01}, {"smiles": "CCc1nc(CC)n(CC(=O)NCc2cccc(C)c2)n1", "cytotoxicity at 10 µM": -2.25}, {"smiles": "Cc1[nH]ccc1C(=O)N1CCCC(c2ccc(C(=O)O)cc2)C1", "note": "(configuration not stated)", "cytotoxicity at 10 µM": -0.591}, {"smiles": "NC(=O)CN1CCOCC(Cc2cccc(F)c2)C1", "note": "(configuration not stated)", "cytotoxicity at 10 µM": -12.2}, {"smiles": "CCc1c(C)nn(CCNC(=O)C2CCCN(C(=O)N(C)C)C2)c1C", "note": "(configuration not stated)", "cytotoxicity at 10 µM": -4.42}, {"smiles": "Clc1cc(NCc2nccs2)nc2[nH]ccc12", "cytotoxicity at 10 µM": 6.58}, {"smiles": "CC(NC(=O)Cc1cccs1)(C(N)=O)c1cccc(Cl)c1", "note": "(configuration not stated)", "cytotoxicity at 10 µM": 11.3}, {"smiles": "CC(=O)N1Cc2cnc(C(C)(C)C)nc2C1", "cytotoxicity at 10 µM": -122}, {"smiles": "CCCc1nc(NCCCn2cccn2)c2c(n1)c(C)nn2CC", "cytotoxicity at 10 µM": 7.88}, {"smiles": "Cc1cccc(OC2CN(C(=O)C3CC(=O)N(C(C)(C)C)C3)C2)c1", "note": "(configuration not stated)", "cytotoxicity at 10 µM": 4.4}, {"smiles": "Cc1cnc(CN(C)C2CCN(CC(=O)Nc3nccs3)C2)o1", "note": "(configuration not stated)", "cytotoxicity at 10 µM": -1.49}, {"smiles": "CCc1noc(CNc2ccc(C(=O)N3CCCC3)cc2C)n1", "cytotoxicity at 10 µM": -8.25}, {"smiles": "CCOc1ccc(-c2nc(CN(C)Cc3c(C)noc3C)cs2)cc1", "cytotoxicity at 10 µM": 38.6}, {"smiles": "CC(C)N1CC2(CCCN(c3ccnc4ccccc34)C2)CCC1=O", "note": "(configuration not stated)", "cytotoxicity at 10 µM": 8.62}, {"smiles": "COC(=O)C1CCCN1C(=O)c1ccc(Br)cc1F", "note": "(configuration not stated)", "cytotoxicity at 10 µM": 2.96}, {"smiles": "Cc1cc(C2CCCN2Cc2nc3c(cnn3C)c(=O)[nH]2)on1", "note": "(configuration not stated)", "cytotoxicity at 10 µM": -10.7}, {"smiles": "CCc1nc(CN(C)C2CCN(CCS(C)(=O)=O)C2)no1", "note": "(configuration not stated)", "cytotoxicity at 10 µM": 4.45}, {"smiles": "O=C(O)C1(Oc2ccc(Cl)cc2)CCN(C2CCOCC2)CC1", "cytotoxicity at 10 µM": 3.05}, {"smiles": "Cc1ccc([C@@H]2CN(C(=O)c3ccon3)C[C@H]2NC(=O)C2CC2)cc1", "cytotoxicity at 10 µM": 1.08}, {"smiles": "c1ccc(-c2ncc(CN3CCC4(CCNCC4)C3)cn2)cc1", "cytotoxicity at 10 µM": -5.71}, {"smiles": "Cc1ccccc1CS(=O)(=O)c1nnc(C(C)NC(=O)OC(C)(C)C)o1", "note": "(configuration not stated)", "cytotoxicity at 10 µM": -1}, {"smiles": "COC(=O)c1ccc(Cn2nc(C)cc2C)c(OC)c1", "cytotoxicity at 10 µM": 10.7}, {"smiles": "Cc1nn(C)c(Cl)c1C1CCCN1C(=O)c1cnc[nH]1", "note": "(configuration not stated)", "cytotoxicity at 10 µM": -2.11}, {"smiles": "Cc1nn(C)c(C)c1CCC(=O)N1CC(c2cccnc2)C1", "cytotoxicity at 10 µM": -4.84}, {"smiles": "Cc1cc(CS(=O)(=O)N(C)C(C)c2ccc(Cl)cc2)on1", "note": "(configuration not stated)", "cytotoxicity at 10 µM": 9.72}, {"smiles": "O=C(c1ccccc1)N1CCO[C@@H]2CN(c3cnccn3)C[C@@H]2C1", "cytotoxicity at 10 µM": 0.442}, {"smiles": "CC(C)CCN1CCC2(CC1)NCc1ccccc1NC2=O", "cytotoxicity at 10 µM": 3.46}, {"smiles": "O=C(c1cc[nH]n1)N1CCc2ccc(S(=O)(=O)N3CCOCC3)cc2C1", "cytotoxicity at 10 µM": 5.18}, {"smiles": "COc1ccc(CN(C)c2nccc(-c3cn(C)nc3C)n2)cc1", "cytotoxicity at 10 µM": 13.6}, {"smiles": "CNc1nc(CNC(=O)Nc2cccc(Cl)c2OC)cs1", "cytotoxicity at 10 µM": -12.4}]}]}
